The values below come from the array DNA melting data of Ke et al. (doi:10.1101/2024.01.08.574731).

Series [1] can be described thus: folding enthalpy; higher = less favourable; fluorescence melt of hairpins on a sequencing array, two-state fit. The note with it: sodium 0.088 M. The procedure, abridged: (§1)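 Melting temperature and folding enthalpy were derived from bootstrapped two-state fits. The fitted temperatures were raised by 9.35 °C to agree with UV melts, and four replicates were combined by inverse variance. The underlying data were Cy3 fluorescence images of library hairpins, with annealed Cy3 and quencher oligos, on a sequenced MiSeq flow cell in 50 mM Na-HEPES pH 8.0, 25 mM NaCl, taken in 2.5 °C steps up to 60 °C, normalised to pre-quench Cy3 and to control constructs.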

Series [2] is described as follows: melting temperature; fluorescence melt of hairpins on a sequencing array, two-state fit, raised by 9.35 °C to match UV melts. The note with it: sodium 0.088 M. The procedure, abridged: as §1

Take GCTACCGAAAGGTACAGC ((((((....)))..))): the folding enthalpy in series [1] was -13.6 kcal/mol. The Tm in series [2] is 42.5 °C.

Take GCTACCGAAAGGTATAGC ((((((....)))..))): the folding enthalpy in series [1] is -18.2 kcal/mol. In addition, the Tm in series [2] was 44.4 °C.

Consider GCTACCGAAAGGTCGAGC ((((((....)))..))), for which, in series [1], the folding enthalpy is -16.3 kcal/mol. Also, the Tm in series [2] stood at 37 °C.

For the sequence GCTACCGAAAGGTTAAGC ((((((....)))..))), in series [1], the folding enthalpy is -19.6 kcal/mol. Also, the Tm in series [2] is 39.4 °C.

As for GCTACCGAAAGGTTCAGC ((((((....)))..))), the folding enthalpy in series [1] was -16.3 kcal/mol. In addition, the Tm in series [2] turned out to be 35.5 °C.

As for GCTACCGAAAGGTTTAGC ((((((....)))..))), in series [1], the folding enthalpy is -17.6 kcal/mol. Moreover, the Tm in series [2] is 38.5 °C.

In the case of GCTACCGGAAACGGCAGC (((.(((....))).))), the folding enthalpy in series [1] was -38.7 kcal/mol. The Tm in series [2] stood at 51.8 °C.

For the sequence GCTACGCGAAAGCATAGC ((((.((....)).)))), the folding enthalpy in series [1] was -28 kcal/mol. In addition, the Tm in series [2] was determined as 53.9 °C.

With GCTACGCGAAAGCATCGC ((.(.((....)).).)), the folding enthalpy in series [1] was -9.49 kcal/mol. The Tm in series [2] came out at 30.7 °C.

In the case of GCTACGCGAAAGCGCCGC ((..(((....)))..)), in series [1], the folding enthalpy is -10.9 kcal/mol. In addition, in series [2], the Tm was 36.8 °C.

In the case of GCTACGCGAAAGCGGCGC ((..(((....)))..)), the folding enthalpy in series [1] is -19.6 kcal/mol. The Tm in series [2] is 60.5 °C.

Turning to GCTACGCGAAAGCGGTGC ((..(((....)))..)), the folding enthalpy in series [1] was -16 kcal/mol. Further, in series [2], the Tm stood at 56 °C.

GCTACGCGAAAGCTTAGC ((((.((....)).)))): in series [1], the folding enthalpy is -20.8 kcal/mol. For the same sequence, in series [2], the Tm was found to be 55.4 °C.

GCTACGCGAAAGCTTCGC ((.(.((....)).).)): in series [1], the folding enthalpy was -10.3 kcal/mol. Also, the Tm in series [2] was 37.6 °C.

Regarding GCTACGGGAAACCATAGC ((((.((....)).)))), in series [1], the folding enthalpy is -31 kcal/mol. Also, the Tm in series [2] stood at 39.4 °C.

Consider GCTACGGGAAACCGCAGC (((.(((....))).))), for which, in series [1], the folding enthalpy is -41.7 kcal/mol. The Tm in series [2] came out at 49.7 °C.

With GCTACGGGAAACCGTAAC (.(((((....))))).), in series [1], the folding enthalpy was -13.7 kcal/mol. In addition, the Tm in series [2] turned out to be 36.1 °C.

As to GCTACTCGAAAGAGAGC (((.(((....)))))), the folding enthalpy in series [1] is -25.4 kcal/mol. The Tm in series [2] turned out to be 44.8 °C.

For the sequence GCTAGAACGAAAGTTAGC (((..(((....)))))), the folding enthalpy in series [1] is -26.6 kcal/mol. In series [2], the Tm was determined as 38.3 °C.

Take GCTAGAGGAAACTCTAGC (((((((....))))))): the folding enthalpy in series [1] was -44 kcal/mol. Also, the Tm in series [2] turned out to be 58.5 °C.

GCTAGATCGAAAGATAGC (((..(((....)))))): the folding enthalpy in series [1] is -19.4 kcal/mol. Moreover, in series [2], the Tm is 36.4 °C.

For the sequence GCTAGCCGAAAGGCCAGC (((.(((....))).))), the folding enthalpy in series [1] was -20.8 kcal/mol. In addition, the Tm in series [2] was found to be 54.3 °C.

For GCTAGCGAAAGCTATAGC ((((((....)))..))), in series [1], the folding enthalpy was -18.5 kcal/mol. Besides, in series [2], the Tm was 46.5 °C.

Take GCTAGCGAAAGCTCCAGC ((((((....)))..))): the folding enthalpy in series [1] is -10.8 kcal/mol. For the same sequence, the Tm in series [2] was determined as 33.1 °C.

On to GCTAGCGAAAGCTGAAGC ((((((....)))..))), for which the folding enthalpy in series [1] is -15 kcal/mol. Also, the Tm in series [2] came to 43.1 °C.

For the sequence GCTAGCGAAAGCTGAGC ((((((....))).))), the folding enthalpy in series [1] was -28.5 kcal/mol. Further, in series [2], the Tm is 49.9 °C.

With GCTAGCGAAAGCTGGAGC ((((((....)))..))), the folding enthalpy in series [1] was -14.1 kcal/mol. Further, the Tm in series [2] stood at 43.2 °C.

With GCTAGCGAAAGCTTAAGC ((((((....)))..))), the folding enthalpy in series [1] is -16.9 kcal/mol. Moreover, the Tm in series [2] came out at 43.2 °C.

Take GCTAGCGGAAACGTTAGC ((((.((....)).)))): the folding enthalpy in series [1] is -34.1 kcal/mol. The Tm in series [2] was determined as 51.3 °C.

Turning to GCTAGGCCGAAAGGCAGC (((..(((....)))))), in series [1], the folding enthalpy was -15.1 kcal/mol. The Tm in series [2] came out at 47.8 °C.

Turning to GCTAGGCGAAAGCCTGGC ((.((((....)))).)), the folding enthalpy in series [1] was -21.1 kcal/mol. Besides, in series [2], the Tm is 68.2 °C.

For the sequence GCTAGGCGAAAGCGTTGC ((.(.((....)).).)), in series [1], the folding enthalpy is -21.9 kcal/mol. Moreover, the Tm in series [2] was 42 °C.

For GCTAGGCGAAAGCTAAGC (((..((....))..))), the folding enthalpy in series [1] is -18.6 kcal/mol. Also, in series [2], the Tm is 48.7 °C.

Consider GCTAGGGGAAACCCTAGC (((((((....))))))), for which the folding enthalpy in series [1] was -44.2 kcal/mol. The Tm in series [2] was 65.9 °C.

Consider GCTAGTACGAAAGTAAGC (((..(((....)))))), for which the folding enthalpy in series [1] was -14.7 kcal/mol. Moreover, the Tm in series [2] was 28.2 °C.

As for GCTATCGAAAGATACAGC ((((((....)))..))), the folding enthalpy in series [1] was -20.8 kcal/mol. Besides, the Tm in series [2] turned out to be 32.6 °C.

For the sequence GCTATCGAAAGATAGC ((((((....)))))), the folding enthalpy in series [1] is -39 kcal/mol. Moreover, the Tm in series [2] amounted to 66.4 °C.
